# High-throughput results deposited in PubChem BioAssay by The Scripps Research Institute Molecular Screening Center.
# OX1R antag-1 – antagonists of human orexin 1 receptor; O43613; CHO/OX1R cells, Fluo-8 calcium fluorescence, orexin A; inhibition, % at 5 µM; 0.43% of 330,000 active; AID 434989;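 active = inhibition above its plate's threshold, mean inhibition of all tested compounds on the plate plus 3 SD, cut at about 37% in these data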;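 note: 0% = orexin A challenge wells and 100% = SB-334867-A antagonist wells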
# Target sequence (O43613 whole entry, looked up): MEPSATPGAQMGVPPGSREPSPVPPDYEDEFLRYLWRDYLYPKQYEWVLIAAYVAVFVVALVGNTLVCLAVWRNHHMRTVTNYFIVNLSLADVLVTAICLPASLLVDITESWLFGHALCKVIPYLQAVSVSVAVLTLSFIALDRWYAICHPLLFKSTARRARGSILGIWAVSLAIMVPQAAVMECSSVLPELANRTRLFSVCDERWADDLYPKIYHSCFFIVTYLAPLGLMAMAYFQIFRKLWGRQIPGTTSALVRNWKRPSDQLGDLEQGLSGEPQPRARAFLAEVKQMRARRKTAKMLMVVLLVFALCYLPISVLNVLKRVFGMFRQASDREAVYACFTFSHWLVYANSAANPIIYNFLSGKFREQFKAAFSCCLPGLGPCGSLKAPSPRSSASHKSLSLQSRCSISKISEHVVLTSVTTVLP
# OX1R antag-2 – antagonists of human orexin 1 receptor (OX1R) | O43613 | OX1R-expressing cells, FRET antagonist read-out | inhibition, % at 6.6 µM | 1.8% of 330,000 active | AID 485270; in the data active = inhibition mostly above about 38%, no sharp cut-off; inactive = mostly below about 40%;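 note: 0% = agonist challenge alone and 100% = reference antagonist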
# CHO-K1 Ca antag – nonselective inhibitor or artifact in parental CHO-K1 cells; ATP-induced calcium, Fluo-8 fluorescence; inhibition, % at 3 µM; 0.6% of 360,000 active;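 active = inhibition above a per-plate cutoff, the plate's mean sample inhibition plus 3 SD, cut at about 24% in these data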;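 note: 0% = DMSO plus EC80 ATP and 100% = DMSO alone without ATP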
# CHO parental Ca – counter-screen: ATP calcium response change in parental CHO cells; parental CHO-K1, ATP-induced calcium, Fluo-8 fluorescence; inhibition, % at 5.6 µM; 0.63% of 330,000 active; AID 463079;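 active = inhibition above that plate's mean sample inhibition plus 3 SD, cut at about 26% in these data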;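 note: 0% = ATP-challenged DMSO wells and 100% = DMSO wells without ATP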
#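 Test system: parental CHO cells; detection: calcium-sensitive Fluo-8 fluorescence; evaluation: percent inhibition of calcium signal; also added: ATP as calcium-mobilizing challenge; repeats: one well per compound; control set: ATP-challenged DMSO wells low, unchallenged DMSO wells high; compound: single nominal dose of 5.6 µM per compound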
# M1 ag parental – nonselective activator or artifact in parental CHO-K1 cells; activation, % at 3 µM; 0.48% of 360,000 active; AID 602248; Fluo-8 calcium fluorescence; scaled to maximal ATP response, vehicle zero; in the data active = activation above about 15%;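 note: untransfected CHO-K1 host cells lacking M1 receptor as counterscreen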
# M1 PAM parental – nonselective activator or artifact in parental CHO-K1 calcium assay. ATP EC20, Fluo-8 calcium fluorescence; 0% at ATP EC20, 100% at ATP max. activation, % at 3 µM. 0.02% of 360,000 active;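 active = activation above the run cutoff, the mean activation of all test compounds plus 3 SD, cut at about 40% in these data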;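 note: peak over basal fluorescence ratio in a 140 s read after ATP addition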
# Numbers without * were called inactive; . = no result given. The list is not random: actives were taken first. Their share in the collection is about 2.9%.
SMILES,OX1R antag-1,OX1R antag-2,CHO-K1 Ca antag,CHO parental Ca,M1 ag parental,M1 PAM parental
CCNC(=S)Nc1ccc(Cl)cc1,1.2,6.3,1.6,-10.9,1.1,2.9
Cc1ccc(CNC(=S)Nc2cc(C(=O)O)ccc2C)cc1,-21.1,3.1,31.2*,-9.5,0.0,-18.6
CC1CCCCN1S(=O)(=O)c1ccc2c(c1)C(C)(C)C(=O)N2C (stereo unspecified),-18.3,16.8,7.7,-1.0,-0.4,4.7
COC(=O)C1CCCN1S(=O)(=O)c1ccc([N+](=O)[O-])cc1 (stereo unspecified),-0.1,36.0*,-11.1,17.9,0.8,8.2
CC(C)[C@H](NC(=O)N1c2ccccc2NC(=O)[C@@H]1C(C)C)C(=O)N[C@H](Cc1ccccc1)C(=O)O,-5.1,13.2,0.0,-10.4,0.2,9.6
Cc1cccc(C(=O)Nc2ccc(C(=O)N/N=C/c3ccco3)cc2)c1,-17.7,13.1,-16.5,-23.4,3.3,2.0
CCCCNC(=S)Nc1ccc(C(F)(F)F)cc1,28.7,64.6,20.5,71.5*,14.2,-11.8
C=CCn1cccc(C(=O)Nc2ccc(OC)c(OC)c2)c1=O,-1.8,10.4,4.8,-7.6,15.5*,1.4
Cc1cc(N2CCN(c3ccccn3)CC2)n2c(nc3ccccc32)c1C#N,.,.,29.3*,.,0.5,2.4
COCCCNC(=O)/C(C#N)=C/c1c(N2CCN(c3ccccc3)CC2)nc2ccccn2c1=O,-29.7,26.9,-5.3,-14.5,4.9,-14.8
O=[N+]([O-])c1ccc(S(=O)(=O)c2cccc(C(F)(F)F)c2)nc1,30.8,39.7,10.2,41.0*,1.1,4.8
O=C(N/N=C/c1ccc2c(c1)OCO2)C1CC1,17.2,18.4,-13.3,-5.7,0.9,13.2
O=C(O)CN(c1ccccc1[N+](=O)[O-])S(=O)(=O)c1ccccc1,1.1,5.0,4.7,2.1,0.2,-10.3
O=S(=O)(C=C(c1ccccc1)c1ccccc1)c1ccccc1,42.9*,41.8,-7.9,47.9*,5.9,19.3
O=[N+]([O-])c1ccc(N2CCN(C(=S)Nc3ccc(F)cc3F)CC2)cc1,35.7,25.9,24.3*,30.6,11.2,-16.0
Cc1cnc(C(=O)OC(C)C(=O)c2c(C)[nH]c3ccccc23)cn1 (stereo unspecified),-21.1,21.3,6.4,-10.4,0.6,-3.6
O=C(Nc1ccccc1)Nc1nc(-c2ccc(F)c(F)c2)cs1,11.9,-3.4,19.8,26.6,16.1*,-5.3
COCCNC(=O)CCn1nc(-c2ccc(C)cc2)ccc1=O,-16.7,5.5,-14.5,-10.5,0.7,7.6
c1ccc(-c2cnc(-c3ccccc3)nn2)cc1,10.1,25.6,-5.4,-6.4,0.3,0.7
COc1ccc(C)c2sc(N(CCCN(C)C)C(=O)c3ccc(S(=O)(=O)N4CCc5ccccc5C4)cc3)nc12,-4.3,3.8,10.1,6.5,18.8*,7.8
COc1cccc(CN2CC(C(=O)NC3CCC(O)CC3)CCC2=O)c1 (stereo unspecified),4.5,10.9,13.2,1.5,0.2,5.8
COc1ccc(NC(=O)N2CCN(c3cccc(C(F)(F)F)c3)CC2)cc1,8.3,19.5,6.9,27.3,5.2,-14.8
CC(=O)NC1CCCc2c1cnn2-c1ccc(C(C)(C)C)cc1 (stereo unspecified),-2.9,7.8,-1.5,3.1,4.2,18.3
COc1ccc(N=Nc2ccc(O)c3ncccc23)cc1,33.2,21.5,-3.9,50.5*,5.0,5.0
O=C(C[C@@H]1C/C=C\CCC(=O)OC[C@@H]2CCCN2C1=O)N[C@@H](CO)Cc1ccccc1,13.9,5.7,-8.6,-10.8,0.5,9.3
SMILES,OX1R antag-1,OX1R antag-2,CHO-K1 Ca antag,CHO parental Ca,M1 ag parental,M1 PAM parental
O=C(NCCS(=O)(=O)N1CCN(c2ccccc2F)CC1)c1ccc(Br)cc1,-24.4,13.1,-14.5,-18.5,1.2,20.4
Cc1ccc(CNC(=O)C2CCN(c3nc(C)cc(C)n3)CC2)cc1,-20.9,6.9,-17.6,9.4,1.0,14.6
Cc1ccc(S(=O)(=O)N(CCC(=O)NCc2ccccc2F)c2ccccc2)cc1,-5.9,25.5*,-6.1,-18.5,0.3,10.5
Cc1cccc(NC(=S)/N=C(\N)Nc2nc(C)c3ccc(C)cc3n2)c1,-24.3,23.8,-1.3,-24.8,0.0,18.3
Cn1c2[n+](c3ccc(Cl)cc3c1=O)Cc1ccccc1-2,-29.2,10.5,4.2,-16.4,16.0*,4.6
COc1ccc(Cl)cc1S(=O)(=O)n1nnc2ccccc21,-0.3,3.1,28.0*,-5.8,0.4,0.7
CC(C)OC(=O)NCCOC(=O)Nc1cccc(Cl)c1,48.2*,59.4,29.1*,36.5*,10.4,1.8
CCCCN(c1nc2ccccc2nc1Cl)S(=O)(=O)c1ccc(C)cc1,1.5,14.7,-3.3,53.9*,-0.5,-9.2
N#Cc1cccc(NC(=O)COC(=O)c2cc(S(=O)(=O)Nc3ccccc3Cl)ccc2O)c1,14.7,37.9*,-13.4,3.9,14.6,0.2
CCOc1cc(/C=C(/NC(C)=O)C(=O)O)cc(Cl)c1OCc1ccc(Br)cc1,-10.7,5.6,-11.8,-9.4,2.3,17.0
O=C(COC(=O)Cc1ccccc1F)NNC(=O)c1ccc([N+](=O)[O-])cc1,-0.5,63.1*,-2.8,-7.9,0.9,7.9
CCc1noc(C)c1C(=O)N1CCCSC1=Nc1ccccc1Cl,-28.2,18.6,2.4,-18.2,-0.7,3.7
CC(=O)c1sc(N/N=C\c2cccc(Br)c2)nc1C,-28.4,21.2,6.1,-27.4,16.9*,17.1
COCC(=O)N1CCC(Oc2ccc(C(=O)N3C[C@H]4CC[C@H]3C4)cc2)CC1,-0.9,8.1,-8.6,-0.8,-0.1,-2.5
COc1cccc(NC(=O)CN(C)C(=O)CSCC(=O)Nc2ccc(C)cc2)c1,12.2,29.6*,-17.5,-12.9,0.2,10.8
CN(C)S(=O)(=O)c1ccc(Cl)c(NC(=O)CSc2nc3c(cc2C#N)C(=O)CCC3)c1,-51.6,23.8,2.6,-11.3,16.6*,19.3
CC(Oc1ccc(Br)cc1)C(=O)N(Cc1ccccc1)c1c(N)n(Cc2ccccc2)c(=O)[nH]c1=O (stereo unspecified),.,.,-7.0,.,0.0,6.3
O=C(/C=C/c1ccccc1[N+](=O)[O-])OCC(=O)N1CCN(c2ccccc2)CC1,.,.,2.5,.,1.6,9.0
CCOC(=O)N1CCC(NC(=O)c2cc(C(=O)Nc3ccc(S(=O)(=O)N4CCCCC4)cc3)ccc2CO)CC1,-19.4,11.1,-0.8,-10.4,19.2*,11.7
CN(C)c1cccc(C(=O)OCC(=O)Nc2ccccc2Sc2ccccc2)c1,-29.6,16.7,31.1*,6.2,-0.7,-13.9
COc1ccc(OCC(=O)Nc2ccc(N3CCOCC3)c(Cl)c2)cc1,-5.3,19.4,-2.8,2.2,4.2,20.2
CN(C)C(=O)C(=O)c1c(-c2ccccc2)cc2ccccn12,-10.5,34.1,-12.6,-7.8,-0.2,5.0
